Reference: ChEMBL document CHEMBL4020714, “Design, synthesis, and evaluation of curcumin derivatives as Nrf2 activators and cytoprotectors against oxidative death” (Eur J Med Chem, 2017)
Active and inactive are the calls of the source. The rule behind the calls is not given here.

Assays:
[1] = target: T1, Nuclear factor erythroid 2-related factor 2 (Homo sapiens) (UniProt Q16236); test: (§1) Activation of Nrf2 in human HepG2 cells assessed as cytoprotection against t-BHP-induced oxidative cell death at 5 uM incubated for 24 hrs followed by compound removal with subsequent incubation with 900 uM of t-BHP for 6 hrs in presence of 25 uM JNK inhibitor SP600125 for 1 hr prior to compound treatment by MTT assay; type: cell-based
T1 sequence (whole entry): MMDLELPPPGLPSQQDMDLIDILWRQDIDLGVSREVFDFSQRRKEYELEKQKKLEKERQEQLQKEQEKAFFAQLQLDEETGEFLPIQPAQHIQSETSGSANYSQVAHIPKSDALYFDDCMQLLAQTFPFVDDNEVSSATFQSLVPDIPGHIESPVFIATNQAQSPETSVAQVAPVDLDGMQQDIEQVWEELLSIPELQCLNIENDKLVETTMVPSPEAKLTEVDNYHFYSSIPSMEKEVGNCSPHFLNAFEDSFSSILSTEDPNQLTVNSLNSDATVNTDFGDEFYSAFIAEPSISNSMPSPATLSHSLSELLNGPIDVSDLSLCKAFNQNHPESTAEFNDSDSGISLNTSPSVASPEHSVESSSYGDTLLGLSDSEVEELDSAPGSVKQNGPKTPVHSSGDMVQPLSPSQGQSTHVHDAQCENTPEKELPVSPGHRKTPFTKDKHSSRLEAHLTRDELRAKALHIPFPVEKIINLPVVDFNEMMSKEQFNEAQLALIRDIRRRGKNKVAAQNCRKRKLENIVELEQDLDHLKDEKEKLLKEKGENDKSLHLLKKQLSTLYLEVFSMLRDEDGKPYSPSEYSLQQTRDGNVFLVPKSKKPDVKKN
Outline: (§2)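 HepG2 cells (5×10^3/well) seeded and grown 24 h in 1640 medium with 10% FBS at 37 °C and 5% CO2. Compound is added for 24 h, then removed, and cells are challenged with 900 μM t-BHP for 6 h at 37 °C. MTT (0.5 mg/mL) is added for 4 h, formazan dissolved in DMSO, and absorbance read at 570 nm. Where used, inhibitors are added 1 h before compound. Mean ± SD of three independent experiments.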

[2] = target: T1, Nuclear factor erythroid 2-related factor 2 (Homo sapiens); test: Activation of Nrf2 in human HepG2 cells assessed as increase in cytosolic Nrf2 expression level after 3 hrs by Western blot analysis; type: cell-based
Outline: (§3)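 HepG2 cells (2×10^6/well) treated at the indicated concentrations and times. Whole-cell lysates, or nuclear and cytoplasmic fractions, are prepared and quantified by BCA. Samples are run at 40 μg/lane on 12% SDS-PAGE, transferred to nitrocellulose, probed with specific antibodies and HRP secondary (1/5000), and detected by ECL. Where used, LY294002 (15 μM), SP600125 (25 μM) or DTT (400 μM) is added 1 h before compound.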

[3] = target: T1, Nuclear factor erythroid 2-related factor 2 (Homo sapiens); test: Activation of Nrf2 in human HepG2 cells assessed as increase in GCLM expression level after 24 hrs by Western blot analysis; type: cell-based; outline: as §3
[4] = target: RAC-alpha serine/threonine-protein kinase (Homo sapiens) (UniProt P31749); test: Induction of Akt phosphorylation in human HepG2 cells at 5 uM by Western blot analysis; type: cell-based; details: TDE = time-dependent effect; outline: as §3
[5] = target: Keap1/Nrf2 (Homo sapiens) (UniProt Q16236+Q14145); test: Inhibition of Keap1/Nrf2 interaction in human HepG2 cells assessed as decrease in Keap1 expression level after 3 hrs in presence of DTT for 1 hr prior to compound treatment by Western blot analysis; type: cell-based; outline: as §3
[6] = target: T1, Nuclear factor erythroid 2-related factor 2 (Homo sapiens); test: Activation of Nrf2 in human HepG2 cells assessed as increase in cytosolic Nrf2 expression level at 5 uM after 1 to 6 hrs by Western blot analysis; type: cell-based; outline: as §3
[7] = target: Kelch-like ECH-associated protein 1 (Homo sapiens) (UniProt Q14145); test: Induction of keap1-dependent Nrf2 stabilization in human HepG2 cells assessed as upregulation of total Nrf2 expression at 5 uM by Western blot analysis; type: cell-based; details: TDE = time-dependent effect; outline: as §3
[8] = target: T1, Nuclear factor erythroid 2-related factor 2 (Homo sapiens); test: Activation of Nrf2 in human HepG2 cells assessed as increase in Nrf2 expression level after 3 hrs by Western blot analysis; type: cell-based; outline: as §3
[9] = target: T1, Nuclear factor erythroid 2-related factor 2 (Homo sapiens); test: Activation of Nrf2 in human HepG2 cells assessed as increase in GCLM expression level at 5 uM by Western blot analysis; type: cell-based; details: TDE = time-dependent effect; outline: as §3
[10] = target: Kelch-like ECH-associated protein 1 (Homo sapiens) (UniProt Q14145); test: Induction of keap1-dependent Nrf2 stabilization in human HepG2 cells assessed as prolonged half life of Nrf2 at 5 uM pretreated for 3 hrs followed by coincubation with 5 ug/ml cycloheximide for 24 hrs by Western blot analysis relative to control; type: cell-based
Outline: (§4)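 HepG2 cells pretreated with or without 5 μM compound for 3 h, then given 5 μg/mL cycloheximide for the indicated periods (up to 24 h). Total lysates are immunoblotted for Nrf2. Half-life is obtained by fitting a single-phase decay model.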

[11] = target: T1, Nuclear factor erythroid 2-related factor 2 (Homo sapiens); test: Activation of Nrf2 in human HepG2 cells assessed as increase in HO-1 expression level after 24 hrs by Western blot analysis; type: cell-based; outline: as §3
[12] = target: T1, Nuclear factor erythroid 2-related factor 2 (Homo sapiens); test: Activation of Nrf2 in human HepG2 cells assessed as increase in HO-1 expression level at 5 uM by Western blot analysis; type: cell-based; details: TDE = time-dependent effect; outline: as §3
[13] = target: T1, Nuclear factor erythroid 2-related factor 2 (Homo sapiens); test: Activation of Nrf2 in human HepG2 cells assessed as increase in cytosolic Nrf2 expression level at 5 uM after 12 hrs by Western blot analysis; type: cell-based; outline: as §3
[14] = target: Kelch-like ECH-associated protein 1 (Homo sapiens) (UniProt Q14145); test: Induction of keap1-dependent Nrf2 stabilization in human HepG2 cells assessed as upregulation of total Nrf2 level at 5 uM pretreated for 3 hrs followed by coincubation with 5 ug/ml cycloheximide for 24 hrs by Western blot analysis; type: cell-based; outline: as §4
[15] = target: T1, Nuclear factor erythroid 2-related factor 2 (Homo sapiens); test: Activation of Nrf2 in human HepG2 cells assessed as increase in nuclear Nrf2 expression level at 5 uM after 12 hrs by Western blot analysis; type: cell-based; outline: as §3
[16] = target: T1, Nuclear factor erythroid 2-related factor 2 (Homo sapiens); test: as §1, with “10” for “25”, “GCL” for “JNK”, “BSO” for “SP600125”; type: cell-based; outline: as §2
[17] = target: T1, Nuclear factor erythroid 2-related factor 2 (Homo sapiens); test: Activation of Nrf2 in human HepG2 cells assessed as increase in nuclear Nrf2 expression level after 3 hrs by Western blot analysis; type: cell-based; outline: as §3
[18] = test system: HepG2; test: Cytotoxicity against human HepG2 cells assessed as reduction in cell viability at 5 uM after 24 hrs by MTT assay; type: cell-based; details: hepg2, 24 h
Outline: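 MTT viability in HepG2 cells (5×10^3/well) after 24 h exposure to compound at 5 μM. Formazan dissolved in DMSO and absorbance read at 570 nm. Mean ± SD of three independent experiments.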

[19] = Stability of the compound in PBS at 40 uM at pH 7.4 at 25 degC measured for 30 mins by UV-Vis spectrophotometric analysis; type: physicochemical; details: buffer, pH 7.4, 0.5 h
Outline: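 Compound at 40 μM in PBS (pH 7.4) at 25 °C. UV-visible absorption spectra recorded every 2 min for 30 min against blanks of solution plus DMSO.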

[20] = target: T1, Nuclear factor erythroid 2-related factor 2 (Homo sapiens); test: Activation of Nrf2 in human HepG2 cells assessed as increase in GCLC expression level after 3 hrs by Western blot analysis; type: cell-based; outline: as §3
[21] = target: T1, Nuclear factor erythroid 2-related factor 2 (Homo sapiens); test: as §1, with “400” for “25”, “DTT” for “JNK inhibitor SP600125”; type: cell-based; outline: as §2

Sequence of Kelch-like ECH-associated protein 1 (Homo sapiens) (Q14145 whole entry): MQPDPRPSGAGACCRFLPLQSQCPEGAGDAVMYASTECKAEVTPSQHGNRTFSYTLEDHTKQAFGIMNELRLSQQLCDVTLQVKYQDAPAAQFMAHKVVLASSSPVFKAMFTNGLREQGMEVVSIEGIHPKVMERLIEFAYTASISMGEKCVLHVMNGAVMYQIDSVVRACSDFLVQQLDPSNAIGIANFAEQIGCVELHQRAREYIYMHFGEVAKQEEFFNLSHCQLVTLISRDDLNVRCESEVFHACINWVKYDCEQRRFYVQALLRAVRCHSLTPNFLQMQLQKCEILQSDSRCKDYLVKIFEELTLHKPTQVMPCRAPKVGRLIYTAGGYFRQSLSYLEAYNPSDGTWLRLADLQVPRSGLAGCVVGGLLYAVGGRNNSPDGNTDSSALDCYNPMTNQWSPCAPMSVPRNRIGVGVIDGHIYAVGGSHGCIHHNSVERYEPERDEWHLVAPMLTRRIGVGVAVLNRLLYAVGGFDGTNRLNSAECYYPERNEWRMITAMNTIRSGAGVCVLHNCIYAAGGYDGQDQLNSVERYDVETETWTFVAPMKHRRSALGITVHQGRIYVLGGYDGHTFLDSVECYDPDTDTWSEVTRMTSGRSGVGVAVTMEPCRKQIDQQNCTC
Sequence of RAC-alpha serine/threonine-protein kinase (Homo sapiens) (P31749 whole entry): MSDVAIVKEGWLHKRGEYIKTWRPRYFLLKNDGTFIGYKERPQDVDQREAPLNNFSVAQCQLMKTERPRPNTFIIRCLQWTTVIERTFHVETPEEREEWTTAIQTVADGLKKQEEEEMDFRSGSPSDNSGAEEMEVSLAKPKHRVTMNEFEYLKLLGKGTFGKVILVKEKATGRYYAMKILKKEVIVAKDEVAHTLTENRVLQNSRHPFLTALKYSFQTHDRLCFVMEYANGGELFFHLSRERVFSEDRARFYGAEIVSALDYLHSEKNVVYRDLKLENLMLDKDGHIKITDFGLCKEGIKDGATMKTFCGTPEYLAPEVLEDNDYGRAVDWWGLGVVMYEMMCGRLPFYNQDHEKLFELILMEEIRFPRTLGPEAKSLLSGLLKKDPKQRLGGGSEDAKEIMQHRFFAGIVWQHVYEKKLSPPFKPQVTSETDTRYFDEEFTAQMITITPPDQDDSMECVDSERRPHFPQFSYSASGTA
Sequence of Keap1/Nrf2 (Homo sapiens) (Q14145 whole entry, looked up, one chain of several): as the sequence (Q14145 whole entry) above

- Activity [2]: Dose-dependent effect
- Activity [3]: Dose-dependent effect
- Activity [4]: Tde
- inhibition [5]: inactive
- Activity [6]: Active
- Activity [7]: Tde
- Activity [8]: Active
- Activity [9]: Tde
- fold change (FC) [10]: 2.6
- Activity [11]: Dose-dependent effect
- Activity [12]: Tde
- Activity [13]: inactive
- Activity [14]: Active
- Activity [15]: inactive
- Activity [17]: Dose-dependent effect
- Stability [19]: Stable
- Activity [20]: Active
SMILES: CC(C)(C(=O)/C=C/c1ccc(O)c(O)c1)C(=O)/C=C/c1ccc(O)c(O)c1
- Activity [1]: inactive
- Activity [16]: inactive
- Activity [18]: Non-Toxic
- Activity [21]: inactive
